The pIC50 is the IC50 on a negative log10 scale, so that one unit is a factor of ten.

pIC50: −log10 of the molar value. Some results are limits rather than exact numbers.

In one assay the test system is HeLa. In words: Antiproliferative activity against human HeLa cell line assessed as incorporation [14C]thymidine. The assay is classed as functional, cell-based. In a few lines: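 HeLa cervical carcinoma cells. Proliferation was read as ¹⁴C-thymidine incorporation into cellular DNA, and the IC₅₀ for inhibition of proliferation was derived from that.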
Assay [1] deals with Cyclin-dependent kinase 1/cyclin B (Homo sapiens, UniProt P06493). In words: Inhibition of CDK1/cyclinB by Flashplate assay. The assay is classed as protein-complex assay. In a few lines: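 CDK1 complexed with cyclin B phosphorylated a biotinylated histone-H1 peptide substrate using ³³P-γ-ATP. The substrate was immobilized in a Flashplate format, and inhibition was read as reduced ³³P incorporation into the substrate.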

For the molecule `N[C@H]1CC[C@H](Nc2nccc(-c3c[nH]c4ncccc34)n2)CC1`, the negative logarithm of the IC50 (pIC50) in the assay on HeLa was 9.00; in assay [1] it was 8.70.

`CN(C)CCn1cc(-c2ccnc(NC3CCCCC3)n2)c2cccnc21`: the negative-log IC50 (pIC50) with HeLa is 5.05.

In assay [1], `Cc1ccccc1Nc1nccc(-c2c[nH]c3ncccc23)n1` had a pIC50 of 8.52.

Consider `Cc1cc(CCN2CCCCC2)ccc1Nc1nccc(-c2c[nH]c3ncccc23)n1`, for which the negative logarithm of the IC50 (pIC50) with HeLa is 8.52; in assay [1], 9.00.

On to `Clc1ccccc1Nc1nccc(-c2c[nH]c3ncccc23)n1`, for which the pIC50 is 6.85 with HeLa and 8.05 in assay [1].

As for `Cc1[nH]c2ncccc2c1-c1ccnc(N[C@H]2CC[C@H](N)CC2)n1`, the pIC50 in the assay on HeLa is 6.89; in assay [1], 6.55.

As to `COc1ccccc1Nc1nccc(-c2c[nH]c3ncccc23)n1`, the negative-log IC50 (pIC50) with HeLa is 6.46.

For the molecule `Oc1ccccc1Nc1nccc(-c2c[nH]c3ncccc23)n1`, in the assay on HeLa, the pIC50 is 6.02.

In the case of `c1cnc2[nH]cc(-c3ccnc(NCC4CCCCC4)n3)c2c1`, in the assay with HeLa, the pIC50 was 6.43.

Take `CCc1ccccc1Nc1nccc(-c2c[nH]c3ncccc23)n1`: the negative-log IC50 (pIC50) in the assay on HeLa was 6.53.

For `Cn1cc(-c2ccnc(NC3CCCCC3)n2)c2cccnc21`, the results for the pIC50 (with HeLa; in assay [1]) were 4.28 and less than 5.00, respectively.

Regarding `CS(=O)(=O)n1cc(-c2ccnc(NC3CCCCC3)n2)c2cccnc21`, the pIC50 with HeLa was 6.41.

Regarding `Fc1ccccc1Nc1nccc(-c2c[nH]c3ncccc23)n1`, the pIC50 in the assay on HeLa was 7.04.

With `Cc1cc(CCN2CCOCC2)ccc1Nc1nccc(-c2c[nH]c3ncccc23)n1`, the pIC50 with HeLa is 8.52; in assay [1], 8.72.

For `c1ccc(Nc2nccc(-c3c[nH]c4ncccc34)n2)cc1`, in the assay on HeLa, the negative-log IC50 (pIC50) is 6.42.

On to `Brc1ccccc1Nc1nccc(-c2c[nH]c3ncccc23)n1`, for which the results for the negative-log IC50 (pIC50) (with HeLa; in assay [1]) were 7.02 and 7.89, respectively.

`Cc1ccc(Nc2nccc(-c3c[nH]c4ncccc34)n2)cc1`: the pIC50 in the assay with HeLa is 6.66.

Consider `Cc1cc(CCN2CCCC2)ccc1Nc1nccc(-c2c[nH]c3ncccc23)n1`, for which the results for the negative logarithm of the IC50 (pIC50) (with HeLa; in assay [1]) were 8.52 and 9.22, respectively.

With `CC(=O)n1cc(-c2ccnc(NC3CCCCC3)n2)c2cccnc21`, in the assay with HeLa, the pIC50 was 7.64.

As for `c1cnc2[nH]cc(-c3ccnc(NC4CCCCC4)n3)c2c1`, the pIC50 with HeLa is 7.51.

Turning to `FC(F)(F)c1ccccc1Nc1nccc(-c2c[nH]c3ncccc23)n1`, the negative logarithm of the IC50 (pIC50) in the assay on HeLa is 6.41.

Take `Cc1cc(CCO)ccc1Nc1nccc(-c2c[nH]c3ncccc23)n1`: the pIC50 was 7.96 in the assay on HeLa and 9.22 in assay [1].

(Values after ChEMBL document CHEMBL1149360, “Synthesis of 2-amino-4-(7-azaindol-3-yl)pyrimidines as cyclin dependent kinase 1 (CDK1) inhibitors” (Bioorg Med Chem Lett, 2006).)
